Series [1] concerns Rattus norvegicus. Nature of the series: Inhibition of mast cell degranulation was assessed in female albino rats at a dose of 29 umol/kg iv. The class given is functional.
Series [2] can be described thus: In vivo toxicity in mouse after oral administration with 10% aqueous acacia gum. It is filed as organism-based. The gist of the method: (§1)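 Female albino mice, 20-30 g. Compound given orally as solution or suspension in 10% aqueous acacia gum, 10 animals per dose. Deaths recorded over 7 days.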
In series [3] the test system is Rattus norvegicus. Description: Rat PCA Test(50% inhibition of spot areas)in the female albino rats after (ip) administration in 10% aqueous acacia gum; value ranges from 57-105. The class given is functional. Conditions: read-out: ID50 (the source's name); call rule not given here. An outline of the steps: (§2)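 Female albino rats (200–250 g) received intradermal ventral injections of rat anti-egg-albumin antiserum; donors were raised with egg albumin im plus H. pertussis ip, and serum was taken at 12 days. 24 h later, compound was given ip in 10% acacia gum (10 mL/kg), 10 rats/group. Challenge 30 min later was iv 0.3% egg albumin plus 1% Evans blue. Blued areas were measured 30 min after challenge.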

Series [4] is described as follows: In vivo toxic effect was determined in mouse after intraperitoneal administration with 10% aqueous acacia gum; value ranges from 1.73-3.04. It is filed as toxicity, organism-based. Conditions: ip. The gist of the method:
(§3)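 Female albino mice (20-30 g), 10 animals per dose, dosed intraperitoneally with compound in solution or suspension; compounds tested as salts unless noted. Mortality was recorded over 7 days.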

The subject of series [5] is Rattus norvegicus. Nature of the series: Rat PCA Test(50% inhibition of spot areas)in the female albino rats after oral administration in 10% aqueous acacia gum. It is filed as functional. Conditions: read-out: ID50 (the source's name). The gist of the method:
(§4)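 Female rats (200-250 g) were passively sensitized by ventral intradermal anti-egg-albumin antiserum. This was raised in rats by intramuscular 1% egg albumin plus ip H. pertussis vaccine, with serum taken at 12 days. After 24 h, groups of 10 were dosed orally with compound or vehicle (10 mL/kg). At 60 min, iv challenge used 0.3% egg albumin with 1% Evans blue. Blued areas were measured after 30 min.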

Series [6] deals with Cavia porcellus. Description: Antibronchospatic activity determined by histamine stimulated bronchospasm inhibition in guinea pigs after(i.v.) administration. The class given is functional, Bronchiole. An outline of the steps: (§5)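 Guinea pigs, Konzett–Rössler preparation. Bronchospasm was induced with histamine. Compound was given iv (1 mL/kg) 1 min before the agonist, dissolved in saline or saline with slight excess HCl or CH3SO3H (pH 3.5–4). Three doses were tested in duplicate, chosen to give 20–90% inhibition. ID75 was read graphically from log dose–response curves.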

The test system of series [7] is Rattus norvegicus. Description: Rat PCA Test(50% inhibition of spot areas)in the female albino rats after (ip) administration in 10% aqueous acacia gum; value ranges from 20-94. It is filed as functional. Particulars: read-out: ID50 (the source's name). An outline of the steps: as §2
The next series deals with Mus musculus. Description: In vivo toxic effect was determined in mouse after intraperitoneal administration with 10% aqueous acacia gum; NA means poorly absorbed. Conditions: ip. It is filed as toxicity, organism-based. An outline of the steps: as §3
Series [8] is described as follows: In vivo toxic effect was determined in mouse after oral administration with 10% aqueous acacia gum; value ranges from 1.35-1.88. It is filed as toxicity, organism-based. The gist of the method: as §1
Series [9] is described as follows: In vivo toxic effect was determined in mouse after intraperitoneal administration with 10% aqueous acacia gum; value ranges from 0.72-1.40. It is filed as toxicity, organism-based. Particulars: ip. An outline of the steps: as §3
Series [10] relates to Rattus norvegicus. Description: Rat PCA Test(50% inhibition of spot areas)in the female albino rats after (ip) administration in 10% aqueous acacia gum; value ranges from 22-195. It is filed as functional. Conditions: read-out: ID50 (the source's name). The gist of the method: as §2
The nature of series [11]: In vivo toxic effect was determined in mouse after intraperitoneal administration with 10% aqueous acacia gum; value ranges from 0.72-1.13. The class given is toxicity, organism-based. Particulars: ip. The gist of the method:
as §3

Series [12] concerns Rattus norvegicus. Description: Rat PCA Test(50% inhibition of spot areas)in the female albino rats after (ip) administration in 10% aqueous acacia gum;Value ranges from (81-186). Particulars: read-out: ID50 (the source's name). It is filed as functional. The gist of the method:
(§6)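 Antiserum came from female rats given 1% egg albumin in 0.9% NaCl intramuscularly plus Haemophilus pertussis vaccine (2 × 10^10 organisms) intraperitoneally, and was collected 12 days later. Recipient rats (200-250 g) got it intradermally at a ventral site. After 24 h, groups of 10 received vehicle or compound ip. At 30 min they were challenged iv with 0.3% egg albumin plus 1% Evans blue. Blued skin areas were measured 30 min later.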

In series [13] the test system is Rattus norvegicus. Nature of the series: Rat PCA Test(50% inhibition of spot areas)in the female albino rats after ip administration in 10% aqueous acacia gum. The class given is functional. Conditions: read-out: ID50 (the source's name). The gist of the method:
as §6

Series [14] can be described thus: In vivo toxic effect was determined in mouse after intraperitoneal administration with 10% aqueous acacia gum; value ranges from 0.63-1.05. Conditions: ip. The class given is toxicity, organism-based. The gist of the method: as §3
Series [15] has as its system Rattus norvegicus. Description: Inhibition of mast cell degranulation was assessed in female albino rats at a dose of 61 umol/kg iv. It is filed as functional.
Series [16] is described as follows: In vivo toxic effect was determined in mouse after intraperitoneal administration with 10% aqueous acacia gum; value ranges from 0.96-10.62. It is filed as toxicity, organism-based. Particulars: ip. The gist of the method:
as §3

Series [17] is described as follows: In vivo toxic effect was determined in mouse after oral administration with 10% aqueous acacia gum; value ranges from 1.79-2.41. It is filed as toxicity, organism-based. An outline of the steps:
as §1

Series [18] deals with Rattus norvegicus. Nature of the series: Rat PCA Test(50% inhibition of spot areas)in the female albino rats after (ip) administration in 10% aqueous acacia gum; value ranges from 141-206. It is filed as functional. Conditions: read-out: ID50 (the source's name). An outline of the steps: as §2
For series [19], the system named is Rattus norvegicus. Description: Inhibition of mast cell degranulation was assessed in female albino rats at a dose of 28 umol/kg iv. It is filed as functional.
Series [20] concerns Rattus norvegicus. Nature of the series: Rat PCA Test(50% inhibition of spot areas)in the female albino rats after oral administration in 10% aqueous acacia gum; value ranges from 30-108. It is filed as functional. Conditions: read-out: ID50 (the source's name). An outline of the steps:
as §4

Series [21] in a line: In vivo toxic effect was determined in mouse after intraperitoneal administration with 10% aqueous acacia gum; value ranges from 0.67-1.21. It is filed as toxicity, organism-based. Conditions: ip. An outline of the steps: as §3
For series [22], the system named is Rattus norvegicus. Nature of the series: Rat PCA Test(50% inhibition of spot areas)in the female albino rats after oral administration in 10% aqueous acacia gum; Value ranges from (60-123). It is filed as functional. Conditions: read-out: ID50 (the source's name). The gist of the method:
as §4

Series [23] relates to Rattus norvegicus. Description: Inhibition of mast cell degranulation was assessed in female albino rats at a dose of 45 umol/kg iv administration. It is filed as functional.
The test system of series [24] is Rattus norvegicus. Description: Rat PCA Test(50% inhibition of spot areas)in the female albino rats after oral administration in 10% aqueous acacia gum;Value ranges from (2-34). The class given is functional. Particulars: read-out: ID50 (the source's name). An outline of the steps:
as §4

Series [25] deals with Rattus norvegicus. Description: Rat PCA Test(50% inhibition of spot areas)in the female albino rats after (ip) administration in 10% aqueous acacia gum; value ranges from 41.2-87.3. It is filed as functional. Conditions: read-out: ID50 (the source's name). An outline of the steps:
as §2

The subject of series [26] is Cavia porcellus. Description: Antibronchospatic activity was determined by inhibition of histamine stimulated bronchospasm in guinea pigs after (i.v.) administration. It is filed as functional, Bronchiole. The gist of the method:
as §5

For series [27], the system named is Rattus norvegicus. Description: Inhibition of mast cell degranulation was assessed in female albino rats at a dose of 43 umol/kg iv. The class given is functional.
Series [28] can be described thus: In vivo toxic effect was determined in mouse after oral administration with 10% aqueous acacia gum; value ranges from 0.50-0.68. It is filed as toxicity, organism-based.
In series [29] the test system is Rattus norvegicus. Description: Rat PCA Test(50% inhibition of spot areas)in the female albino rats after oral administration in 10% aqueous acacia gum; value ranges from 1.7-2.4. Particulars: read-out: ID50 (the source's name). The class given is functional. The gist of the method:
as §4

A short description of series [30]: In vivo toxic effect was determined in mouse after intraperitoneal administration with 10% aqueous acacia gum; value ranges from 0.29-0.42. Particulars: ip. The class given is toxicity, organism-based. The gist of the method:
as §3

The test system of series [31] is Rattus norvegicus. Description: Inhibition of mast cell degranulation was assessed in female albino rats at a dose of 2 umol/kg iv. The class given is functional.

Structures are written as SMILES.

As for `CC(=O)c1ccccc1NC(=O)CCN1CCN(c2ccccn2)CC1.Cl.Cl`, in the series with Rattus norvegicus [1], the inhibition in vivo (in general, how much of the control response was suppressed) at 29 µmol/kg turned out to be 0%. For the same compound, the LD50 (in general, the dose expected to kill half of the subjects tested) was above 6910 µmol/kg in [2] and 2300 µmol/kg in [4]. Further, the ED50 in the series on Rattus norvegicus [3] was 77 µmol/kg; with Rattus norvegicus [5] it was above 230 µmol/kg. Moreover, the ID75 with Cavia porcellus [6] was 0.89 µM/kg.

Regarding `Br.CC(=O)c1ccc(NC(=O)CCN2CCN(c3ccc(Br)cn3)CC2)cc1`, the ED50 with Rattus norvegicus [7] was 43 µmol/kg; with Rattus norvegicus [5], above 230 µmol/kg. Also, the figures for the LD50 (in [2]; in the series with Mus musculus) were above 7000 µmol/kg and “Not Active”, respectively.

Regarding `Cc1ccccc1NC(=O)CCN1CCN(c2ccccn2)CC1`, the LD50 stood at 1580 µmol/kg in [8] and 1010 µmol/kg in [9]. Besides, the ED50 is above 96 µmol/kg with Rattus norvegicus [5] and 65 µmol/kg in the series with Rattus norvegicus [10]. In addition, the ID75 in the series on Cavia porcellus [6] was 0.47 µM/kg.

`Cc1cccc(C)c1NC(=O)CN1CCN(c2ccccn2)CC1`: in series [11], the LD50 was found to be 900 µmol/kg. Besides, the ED50 in the series on Rattus norvegicus [12] is 123 µmol/kg. In the series on Cavia porcellus [6], this compound showed an ID75 above 24 µM/kg.

For the compound `Cc1c(C)c(C(=O)NCCN2CCN(c3ccccn3)CC2)c(C)c(C)c1N`, the ED50 with Rattus norvegicus [13] was above 236 µmol/kg. Besides, the LD50 in [14] turned out to be 710 µmol/kg. Moreover, the ID75 with Cavia porcellus [6] is 8.39 µM/kg.

In the series on Rattus norvegicus [15], `Nc1ccccc1NC(=O)CCN1CCN(c2ccccn2)CC1` yielded an inhibition in vivo at 61 µmol/kg of 26%. The results for the LD50 in series [16] and in series [17] were 3200 µmol/kg and 2080 µmol/kg, respectively.

In the case of `CSc1ccc(NC(=O)CCN2CCN(c3ccccn3)CC2)cc1`, the ED50 was 171 µmol/kg in the series with Rattus norvegicus [18] and 57 µmol/kg in the series on Rattus norvegicus [20]. For the same compound, the LD50 in [2] was above 8400 µmol/kg; in the series with Mus musculus, “Not Active”. The compound also came in with an inhibition in vivo at 28 µmol/kg in the series on Rattus norvegicus [19] of 50%. The same compound displayed an ID75 in the series with Cavia porcellus [6] of 0.17 µM/kg.

In series [21], `Cc1cccc(C)c1NC(=O)CCN1CCN(c2ccccn2)CC1` came in with an LD50 of 810 µmol/kg. Besides, the ED50 in the series with Rattus norvegicus [22] amounted to 86 µmol/kg; with Rattus norvegicus [24], 8 µmol/kg. This compound registered an inhibition in vivo at 45 µmol/kg with Rattus norvegicus [23] of 27%.

As for `O=C([O-])c1cc(=O)c2c(OCC(O)COc3cccc4oc(C(=O)[O-])cc(=O)c34)cccc2o1.[Na+].[Na+]` [CROMOLYN SODIUM], the figures for the ED50 with Rattus norvegicus [25] and in the series with Rattus norvegicus [5] were 60 µmol/kg and above 640 µmol/kg, respectively. Moreover, the figures for the LD50 (in series [2]; in the series with Mus musculus) were above 6410 µmol/kg and “Not Active”, respectively. Moreover, the ID75 in the series with Cavia porcellus [26] was above 21 µM/kg. The inhibition in vivo at 43 µmol/kg in the series on Rattus norvegicus [27] was 83%.

Consider `CN1CCC(=C2c3ccccc3CC(=O)c3sccc32)CC1` [KETOTIFEN], for which the results for the LD50 in series [28] and in series [30] were 580 µmol/kg and 350 µmol/kg, respectively. For the same compound, the ED50 in the series on Rattus norvegicus [29] came to 2 µmol/kg. For the same compound, the inhibition in vivo at 2 µmol/kg in the series with Rattus norvegicus [31] was determined as 22%. This compound gave an ID75 with Cavia porcellus [6] of 0.0015 µM/kg.

The values above are taken from ChEMBL document CHEMBL1123658, “1-(2-pyridinyl)piperazine derivatives with antianaphylactic, antibronchospastic, and mast cell stabilizing activities” (J Med Chem, 1987).
